Published values of several laboratories.
Each line is one published result; the experiments were not run side by side. In brackets after ≈: the same amount, converted by molar mass.
Organism: Candida albicans
Read-out: microbial growth

SMILES	method	strain	tested at	time	quantity	result
Cc1nn(-c2ccccc2)c2c1C(c1cncs1)N(C(=O)c1ccncc1)N2 (centres unmarked)		MTCC183			MIC	> 100 µg/mL
Cc1c(C(N)=O)c(N)n(N)c(=O)c1C#N	well diffusion	ATCC10231	500 µg/mL		inhibition zone	12 mm
Cc1nn(-c2ccccc2)c2c1C(c1ccc(N(C)C)cc1)N(C(=O)c1ccncc1)N2 (centres unmarked)		MTCC183			MIC	32 µg/mL (≈ 75.4 µM)
N#Cc1c(-c2ccc(Cl)cc2Cl)c(C(N)=S)c(N)n(N)c1=O	well diffusion	ATCC10231	500 µg/mL		inhibition zone	13 mm
CC(C)=CCCC(C)=CC1c2c(C)nn(-c3ccccc3)c2NN1C(=O)c1ccncc1 (centres unmarked)		MTCC183			MIC	32 µg/mL (≈ 74.8 µM)
Cc1ccccc1NC(=O)C=Cc1ccc(O)c(O)c1	broth dilution	SC5314			MIC	32 µg/mL (≈ 119 µM)
CC(=O)N1CCN(c2ccc(OCC3COC(Cn4ccnc4)(c4ccc(Cl)cc4Cl)O3)cc2)CC1 (centres unmarked)	well diffusion	ATCC10231	500 µg/mL		inhibition zone	24 mm
O=C(C=Cc1ccc(O)c(O)c1)Oc1cccc2cccnc12	broth dilution	SC5314			MIC	16 µg/mL (≈ 52.1 µM)
Cc1nn(-c2ccccc2)c2c1C(c1ccco1)N(C(=O)c1ccncc1)N2 (centres unmarked)		MTCC183			MIC	> 100 µg/mL
OC(Cn1cncn1)(Cn1cncn1)c1ccc(F)cc1F	broth dilution	SC5314			MIC	0.25 µg/mL (≈ 0.816 µM)
Cc1c(C(N)=S)c(N)n(N)c(=O)c1C#N	well diffusion	ATCC10231	500 µg/mL		inhibition zone	19 mm
O=C(C=Cc1ccc(O)c(O)c1)Oc1ccccc1	broth dilution	SC5314			MIC	32 µg/mL (≈ 125 µM)
Cc1nn(-c2ccccc2)c2c1C(c1ccc(Cl)cc1)N(C(=O)c1ccncc1)N2 (centres unmarked)		MTCC183			MIC	0.25 µg/mL (≈ 0.601 µM)
OC(Cn1cncn1)(Cn1cncn1)c1ccc(F)cc1F	broth dilution	SC5314		48 h	MIC50	0.8 µM (≈ 0.245 µg/mL)
O=C(C=Cc1ccc(O)c(O)c1)OCCc1ccccc1	broth dilution	SC5314			MIC	8 µg/mL (≈ 28.1 µM)
CC(=O)Oc1ccc(-c2c(C(N)=O)c(N)n(N)c(=O)c2C#N)cc1	well diffusion	ATCC10231	500 µg/mL		inhibition zone	12 mm
C[C@@H]1[C@H](O)[C@@H](C)/C=C/C=C/C=C/C=C/C=C/C=C/C=C/[C@H](O[C@@H]2O[C@H](C)[C@@H](O)[C@H](N)[C@@H]2O)C[C@@H]2O[C@](O)(C[C@@H](O)C[C@@H](O)[C@H](O)CC[C@@H](O)C[C@@H](O)CC(=O)O[C@H]1C)C[C@H](O)[C@H]2C(=O)O	broth dilution	ATCC60193		24 h	MIC	2 µg/mL (≈ 2.16 µM)
